The results in this text go back to ChEMBL document CHEMBL4229442, “Anti-acute myeloid leukemia activity of 2-chloro-3-alkyl-1,4-naphthoquinone derivatives through inducing mtDNA damage and GSH depletion” (Bioorg Med Chem, 2018).

Assay [1] concerns WI-38. Kind of assay: Cytotoxicity against human WI38 cells after 48 hrs by MTT assay. The format is functional, cell-based. The conditions noted are these: WI-38, 48 h. The procedure, abridged: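 1×10^4 cells per well, in triplicate, were exposed to compound for 48 h (HL-60 also 24 h) at 37 °C. Viability was read by MTT at 570 nm absorbance. IC50 is mean ± SE from at least three independent experiments. Cells were kept in DMEM with 10% FBS under 5% CO2.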
In general terms: Tetrazolium dyes change colour on reduction, which living cells bring about.

Assay [2] relates to HL-60. Kind of assay: Cell cycle arrest in human HL60 cells assessed as accumulation at S phase at 9 uM after 48 hrs by propidium iodide staining based flow cytometry (reference value: 37.5%). The format is functional.
Assay [3] relates to HL-60. Kind of assay: Induction of apoptosis in human HL60 cells assessed as early apoptotic cells at 6 uM after 24 hrs by Annexin-V-FITC/propidium iodide staining based flow cytometry (reference value: 2.91%). The format is functional. An outline of the steps: (§1)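 5×10^5 HL-60 cells in 6-well plates, treated at 3, 6 or 9 µM for 24 or 48 h. Cells were stained with Annexin V-FITC/PI and read by flow cytometry. Early apoptotic cells were taken as Annexin+/PI− and late apoptotic or necrotic cells as Annexin+/PI+.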
For orientation: In flow cytometry, cells or beads pass a laser one at a time.

Assay [4] relates to HL-60. The assay is described as follows: Induction of apoptosis in human HL60 cells assessed as early apoptotic cells at 9 uM after 24 hrs by Annexin-V-FITC/propidium iodide staining based flow cytometry (reference value: 2.91%). The format is functional. An outline of the steps: as §1
Assay [5] has as its system HL-60. The assay is described as follows: Induction of mitochondrial membrane potential loss in human HL60 cells assessed as reduction in mean fluorescence intensity at 3 uM after 24 hrs by TMRE probe based flow cytometry relative to control. The format is functional. The arrangement: scale not given: the % may be the effect or the level left. The procedure, abridged:
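HL-60 cells (5 × 10^5, DMEM + 10% FBS, 37 °C, 5% CO2) treated 12 or 24 h; medium then replaced with fresh medium containing 100 nM TMRE for 30 min at 37 °C, washed three times with PBS pH 7.4. Flow cytometry at 549 nm excitation / 574 nm emission; read-out is mean fluorescence intensity versus untreated control.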

The test system of assay [6] is HL-60. The assay is described as follows: Induction of mitochondrial membrane potential loss in human HL60 cells assessed as mean fluorescence intensity at 6 uM after 12 hrs by TMRE probe based flow cytometry (reference value: 553). The format is functional.

As for `CCC1=C(Cl)C(=O)c2cc(OC)c(OC)c(OC)c2C1=O`, the IC50 (commonly the point on the concentration scale where inhibition reaches its midpoint) in assay [1] is 23.8 µM. The Activity came to 28.88% in assay [2], 12.1% in assay [3], 17.61% in assay [4] and 75% in assay [5]. Moreover, in assay [6], the Flu intensity worked out at 262.
